The record followed here is the array DNA melting data of Ke et al. (doi:10.1101/2024.01.08.574731).

Data set [1] is described as follows: melting temperature; fluorescence melt of hairpins on a sequencing array, two-state fit, raised by 9.35 °C to match UV melts. The conditions noted are these: sodium 0.088 M. Put shortly:
(§1)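 Folding enthalpy and melting temperature were estimated with bootstrapped two-state fits and combined across four replicates by inverse-variance weighting, with fitted temperatures raised by 9.35 °C to match UV melts. The data were Cy3 fluorescence of library hairpins, with annealed Cy3 and quencher oligos, on a sequenced MiSeq flow cell in 50 mM Na-HEPES pH 8.0, 25 mM NaCl, imaged in 2.5 °C steps up to 60 °C and normalised to pre-quench Cy3 and control constructs.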

A short description of data set [2]: folding enthalpy; higher = less favourable; fluorescence melt of hairpins on a sequencing array, two-state fit. The following applies: sodium 0.088 M. Put shortly:
as §1

For GATCTACATTAGATC ((((((...)))))), the Tm in data set [1] was 37.5 °C. Moreover, the folding enthalpy in data set [2] is -25 kcal/mol.
In the same order, the values of GATCTACCCCTAGATC ((((((....)))))) are 39.9 °C and -38.4 kcal/mol.
Turning to GATCTACCCTTAGATC ((((((....)))))), the Tm in data set [1] worked out at 41.8 °C. Besides, the folding enthalpy in data set [2] is -35.6 kcal/mol.
With GATCTACCGCTAGATC ((((((....)))))), the Tm in data set [1] stood at 40 °C. The folding enthalpy in data set [2] is -29.4 kcal/mol.
With GATCTACCGTTAGATC ((((((....)))))), in data set [1], the Tm was 37.8 °C. For the same sequence, the folding enthalpy in data set [2] was -30.5 kcal/mol.
Regarding GATCTACCTCTAGATC ((((((....)))))), the Tm in data set [1] is 37.8 °C. Moreover, the folding enthalpy in data set [2] was -36.3 kcal/mol.
Taken in the same sequence, the figures for GATCTACCTTTAGATC ((((((....)))))) were 38.3 °C and -30.4 kcal/mol.
As for GATCTACGCGTAGATC ((((((....)))))), the Tm in data set [1] was 55.5 °C. Besides, in data set [2], the folding enthalpy was -52.1 kcal/mol.
In the same order, the values of GATCTACGCTAGATC ((((((...)))))) are 43.4 °C and -18.5 kcal/mol.
As for GATCTACGTATAGATC ((((((....)))))), the Tm in data set [1] was found to be 41.2 °C. The folding enthalpy in data set [2] was -33.8 kcal/mol.
In the same order, the values of GATCTACTCATAGATC ((((((....)))))) are 41.7 °C and -35.5 kcal/mol.
For GATCTACTGATAGATC ((((((....)))))), in data set [1], the Tm was found to be 39.3 °C. For the same sequence, in data set [2], the folding enthalpy was -28.8 kcal/mol.
As to GATCTACTGCTAGATC ((((((....)))))), the Tm in data set [1] was determined as 40.1 °C. Moreover, in data set [2], the folding enthalpy was -26.1 kcal/mol.
Taken in the same sequence, the figures for GATCTAGACATAGATC ((((((....)))))) were 47.9 °C and -35 kcal/mol.
In the same order, the values of GATCTAGCCTAGATC ((((((...)))))) are 40.8 °C and -28.4 kcal/mol.
As for GATCTAGCGAAAGCTATC (((..(((....)))))), the Tm in data set [1] came to 22.8 °C. Also, the folding enthalpy in data set [2] is -10.5 kcal/mol.
In the case of GATCTAGCTTAGATC ((((((...)))))), the Tm in data set [1] was found to be 38.1 °C. Further, in data set [2], the folding enthalpy was -29.4 kcal/mol.
For the sequence GATCTAGGACTAGATC ((((((....)))))), in data set [1], the Tm was determined as 47.4 °C. For the same sequence, the folding enthalpy in data set [2] was -39.7 kcal/mol.
In the same order, the values of GATCTAGGGCTAGATC ((((((....)))))) are 43.5 °C and -32.9 kcal/mol.
Turning to GATCTAGGGTTAGATC ((((((....)))))), the Tm in data set [1] was found to be 37.4 °C. For the same sequence, the folding enthalpy in data set [2] was -28.4 kcal/mol.
Taken in the same sequence, the figures for GATCTAGGTGTAGATC ((((((....)))))) were 42.9 °C and -31 kcal/mol.
In the same order, the values of GATCTAGGTTAGATC ((((((...)))))) are 39.2 °C and -28.5 kcal/mol.
Regarding GATCTAGTAATAGATC ((((((....)))))), the Tm in data set [1] was determined as 47.9 °C. For the same sequence, the folding enthalpy in data set [2] was -35.8 kcal/mol.
As for GATCTAGTAGTAGATC ((((((....)))))), the Tm in data set [1] came out at 43.4 °C. For the same sequence, the folding enthalpy in data set [2] was -29.1 kcal/mol.
In the same order, the values of GATCTATACTAGATC ((((((...)))))) are 40.6 °C and -32.6 kcal/mol.
Taken in the same sequence, the figures for GATCTATAGGTAGATC ((((((....)))))) were 42.2 °C and -32.8 kcal/mol.
Taken in the same sequence, the figures for GATCTATAGTTAGATC ((((((....)))))) were 39.4 °C and -27.1 kcal/mol.
For GATCTATATATAGATC ((((((....)))))), in data set [1], the Tm was 46.4 °C. Moreover, in data set [2], the folding enthalpy is -46.8 kcal/mol.
In the case of GATCTATATTAGATC ((((((...)))))), in data set [1], the Tm is 40.9 °C. The folding enthalpy in data set [2] is -26.1 kcal/mol.
On to GATCTATCCATAGATC ((((((....)))))), for which, in data set [1], the Tm turned out to be 46.5 °C. The folding enthalpy in data set [2] was -38.1 kcal/mol.
Taken in the same sequence, the figures for GATCTATCCTAGATC ((((((...)))))) were 41.1 °C and -30.6 kcal/mol.
Regarding GATCTATCTTAGATC ((((((...)))))), the Tm in data set [1] came to 41.4 °C. In addition, in data set [2], the folding enthalpy was -24.6 kcal/mol.
With GATCTATGAGTAGATC ((((((....)))))), the Tm in data set [1] was 45.5 °C. Further, in data set [2], the folding enthalpy is -40.3 kcal/mol.
In the same order, the values of GATCTATGGATAGATC ((((((....)))))) are 43 °C and -29.5 kcal/mol.
In the same order, the values of GATCTATGGCTAGATC ((((((....)))))) are 37.6 °C and -30.1 kcal/mol.
Taken in the same sequence, the figures for GATCTATGGGTAGATC ((((((....)))))) were 45.6 °C and -33.2 kcal/mol.
Regarding GATCTATTACTAGATC ((((((....)))))), the Tm in data set [1] worked out at 39.2 °C. Further, the folding enthalpy in data set [2] was -32.4 kcal/mol.
Taken in the same sequence, the figures for GATCTATTCTAGATC ((((((...)))))) were 41.3 °C and -27.6 kcal/mol.
Taken in the same sequence, the figures for GATCTATTGCTAGATC ((((((....)))))) were 40.5 °C and -32.8 kcal/mol.
In the same order, the values of GATCTCAAAGGAGATC ((((((....)))))) are 48.2 °C and -33.4 kcal/mol.
On to GATCTCAAGTGAGATC ((((((....)))))), for which, in data set [1], the Tm came out at 51.5 °C. Also, in data set [2], the folding enthalpy is -34.5 kcal/mol.
Taken in the same sequence, the figures for GATCTCACAGAGATC ((((((...)))))) were 56.1 °C and -39.3 kcal/mol.
In the case of GATCTCACGTGAGATC ((((((....)))))), the Tm in data set [1] came to 55.1 °C. For the same sequence, in data set [2], the folding enthalpy was -54.2 kcal/mol.
In the case of GATCTCAGCGAGATC ((((((...)))))), the Tm in data set [1] was 56.6 °C. For the same sequence, in data set [2], the folding enthalpy is -35.3 kcal/mol.
In the same order, the values of GATCTCAGCTGAGATC ((((((....)))))) are 54.9 °C and -46.8 kcal/mol.
Turning to GATCTCATCAGAGATC ((((((....)))))), the Tm in data set [1] turned out to be 55.6 °C. Further, the folding enthalpy in data set [2] was -35.2 kcal/mol.
In the case of GATCTCATCCGAGATC ((((((....)))))), the Tm in data set [1] stood at 53.2 °C. In addition, the folding enthalpy in data set [2] was -39.2 kcal/mol.
In the same order, the values of GATCTCCAGGAGATC ((((((...)))))) are 52.3 °C and -37.3 kcal/mol.
Take GATCTCCAGGGAGATC ((((((....)))))): in data set [1], the Tm stood at 55 °C. The folding enthalpy in data set [2] was -36.5 kcal/mol.
Taken in the same sequence, the figures for GATCTCCATTGAGATC ((((((....)))))) were 52.3 °C and -33.7 kcal/mol.
Regarding GATCTCCCAGGAGATC ((((((....)))))), the Tm in data set [1] was found to be 56.8 °C. Also, the folding enthalpy in data set [2] is -36.4 kcal/mol.
As to GATCTCCCTAGAGATC ((((((....)))))), the Tm in data set [1] turned out to be 55.7 °C. For the same sequence, the folding enthalpy in data set [2] was -36.2 kcal/mol.
Take GATCTCCGACGAGATC ((((((....)))))): the Tm in data set [1] came out at 50 °C. The folding enthalpy in data set [2] is -38.1 kcal/mol.
On to GATCTCCGATGAGATC ((((((....)))))), for which the Tm in data set [1] came to 50.7 °C. Further, the folding enthalpy in data set [2] was -31.3 kcal/mol.
In the same order, the values of GATCTCCGCCGAGATC ((((((....)))))) are 50.9 °C and -49.6 kcal/mol.
In the same order, the values of GATCTCCGCGAGATC ((((((...)))))) are 55.4 °C and -44.8 kcal/mol.
In the same order, the values of GATCTCCGGCGAGATC ((((((....)))))) are 50.7 °C and -27.1 kcal/mol.
